Three compounds from ChEMBL document CHEMBL3580617, “Discovery of Benzimidazole CYP11B2 Inhibitors with in Vivo Activity in Rhesus Monkeys” (ACS Med Chem Lett, 2015) can be followed below.

For series [1], the system named is Rhesus monkey. The following applies: Macaca mulatta; 1 mg/kg.
In another series the target is Cytochrome P450 2C9 (Homo sapiens, UniProt P11712). As to the kind of experiment: Inhibition of CYP2C9 (unknown origin). The series is classed as ADME.
For series [2], the target named is T1, Steroid 17-alpha-hydroxylase/17,20 lyase (Homo sapiens, UniProt P05093).
T1 sequence (P05093 whole entry): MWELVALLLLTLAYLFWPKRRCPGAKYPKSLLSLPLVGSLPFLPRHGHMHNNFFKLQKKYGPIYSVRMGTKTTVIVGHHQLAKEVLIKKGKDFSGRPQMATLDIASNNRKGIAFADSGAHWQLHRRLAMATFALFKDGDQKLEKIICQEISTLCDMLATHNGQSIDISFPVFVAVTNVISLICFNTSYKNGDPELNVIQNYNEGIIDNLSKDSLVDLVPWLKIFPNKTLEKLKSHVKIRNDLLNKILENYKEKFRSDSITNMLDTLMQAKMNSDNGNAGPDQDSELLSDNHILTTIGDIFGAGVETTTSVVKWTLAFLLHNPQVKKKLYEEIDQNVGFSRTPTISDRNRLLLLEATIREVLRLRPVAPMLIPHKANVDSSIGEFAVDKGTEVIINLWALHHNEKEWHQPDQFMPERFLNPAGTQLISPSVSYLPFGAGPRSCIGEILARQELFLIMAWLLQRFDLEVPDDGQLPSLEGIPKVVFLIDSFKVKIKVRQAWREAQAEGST
Put plainly: Inhibition of human CYP17 expressed in COS7 cells incubated for 1 hr before 17-hydroxypregnenolone substrate addition by EIA method. The format is cell-based, COS-7.

The species entered for series [3] is Homo sapiens. As to the kind of experiment: Selectivity index, ratio of IC50 for CYP19 (unknown origin) to IC50 for human CYP11B2.
A short description of series [4]: Fraction unbound in rat plasma at […] incubated for 4 hrs by equilibrium dialysis and LC/MS method. The series is classed as ADME, cell-free. A general note: In equilibrium dialysis only unbound substance equilibrates across the membrane.
A further series concerns the target Cytochrome P450 2D6 (Homo sapiens, UniProt P10635). As to the kind of experiment: Inhibition of CYP2D6 (unknown origin). The series is classed as ADME.
In another series the target is T2, Aromatase (Homo sapiens, UniProt P11511).
T2 sequence (P11511 whole entry): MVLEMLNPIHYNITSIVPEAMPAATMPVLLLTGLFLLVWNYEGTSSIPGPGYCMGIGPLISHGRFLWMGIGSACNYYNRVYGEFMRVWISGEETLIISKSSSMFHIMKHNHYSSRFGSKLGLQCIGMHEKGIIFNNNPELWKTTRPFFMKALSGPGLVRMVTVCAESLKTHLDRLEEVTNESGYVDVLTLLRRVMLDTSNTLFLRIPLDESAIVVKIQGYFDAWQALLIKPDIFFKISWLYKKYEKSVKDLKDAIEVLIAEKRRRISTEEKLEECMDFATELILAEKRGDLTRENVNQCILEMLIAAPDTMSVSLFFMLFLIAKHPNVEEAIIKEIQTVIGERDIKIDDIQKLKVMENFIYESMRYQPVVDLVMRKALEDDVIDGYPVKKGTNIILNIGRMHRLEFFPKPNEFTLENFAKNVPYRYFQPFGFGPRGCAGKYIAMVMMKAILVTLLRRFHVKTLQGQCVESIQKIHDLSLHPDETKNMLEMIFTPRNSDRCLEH
As to the kind of experiment: Inhibition of CYP19 (unknown origin) using MFC substrate incubated for 30 mins.

A further series addresses Cytochrome P450 3A4 (Homo sapiens, UniProt P08684). As to the kind of experiment: Inhibition of CYP3A4 (unknown origin). The format is ADME.
For series [5], the species on record is Homo sapiens. As to the kind of experiment: Selectivity index, ratio of IC50 for human CYP11B1 to IC50 for human CYP11B2. In a few lines: (§1)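 Human CYP11B2 and CYP11B1 inhibition was tested in cell-based assays. Selectivity was taken as the hCYP11B1 IC50 divided by the hCYP11B2 IC50.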
Series [6] has as its target T3, Cytochrome P450 11B2, mitochondrial (Rattus norvegicus, UniProt P30099).
T3 sequence (P30099 whole entry): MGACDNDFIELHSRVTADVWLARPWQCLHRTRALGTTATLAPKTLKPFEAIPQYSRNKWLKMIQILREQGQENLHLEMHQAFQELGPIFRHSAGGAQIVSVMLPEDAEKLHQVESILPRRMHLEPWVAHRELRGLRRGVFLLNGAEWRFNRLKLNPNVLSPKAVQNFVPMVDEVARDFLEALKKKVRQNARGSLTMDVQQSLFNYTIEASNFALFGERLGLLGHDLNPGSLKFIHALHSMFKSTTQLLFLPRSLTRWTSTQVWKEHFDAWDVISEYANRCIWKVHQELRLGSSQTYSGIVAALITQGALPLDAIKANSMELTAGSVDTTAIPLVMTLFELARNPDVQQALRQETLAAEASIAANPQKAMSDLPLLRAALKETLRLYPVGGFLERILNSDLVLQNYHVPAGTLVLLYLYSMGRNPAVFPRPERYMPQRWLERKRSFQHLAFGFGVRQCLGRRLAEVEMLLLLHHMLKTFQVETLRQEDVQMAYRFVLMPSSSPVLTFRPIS
As to the kind of experiment: Inhibition of rat CYP11B2 expressed in V79 cells incubated for 1 hr before 11-deoxycorticosterone substrate addition by HTRF-based assay. Particulars: v79, 1 h. The format is cell-based.

The target in another series is T4, Steroid 21-hydroxylase (Homo sapiens, UniProt P08686).
T4 sequence (P08686 whole entry): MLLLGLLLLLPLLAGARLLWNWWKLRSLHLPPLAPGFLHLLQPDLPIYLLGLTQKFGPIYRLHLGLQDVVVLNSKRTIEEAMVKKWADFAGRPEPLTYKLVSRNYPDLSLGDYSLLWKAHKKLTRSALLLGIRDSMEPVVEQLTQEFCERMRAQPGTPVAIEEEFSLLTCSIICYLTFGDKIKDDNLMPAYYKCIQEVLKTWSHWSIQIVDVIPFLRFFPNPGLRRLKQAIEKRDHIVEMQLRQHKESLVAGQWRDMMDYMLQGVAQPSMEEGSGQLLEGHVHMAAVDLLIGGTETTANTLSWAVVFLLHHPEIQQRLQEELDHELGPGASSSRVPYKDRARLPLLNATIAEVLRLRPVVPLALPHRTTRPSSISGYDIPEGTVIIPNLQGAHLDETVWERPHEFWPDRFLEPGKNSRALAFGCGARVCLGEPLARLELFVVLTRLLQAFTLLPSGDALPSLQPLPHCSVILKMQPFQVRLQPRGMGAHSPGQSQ
As to the kind of experiment: Inhibition of human CYP21 expressed in COS7 cells incubated for 1 hr before […] substrate addition by HTRF-based assay. The format is cell-based, COS-7. Background: TR-FRET usually uses a lanthanide donor and a delayed reading to cut background.

The subject of a further series is V79. As to the kind of experiment: Inhibition of rhesus monkey CYP11B2 expressed in V79 cells incubated for 1 hr before 11-deoxycorticosterone substrate addition by HTRF-based assay. The format is cell-based. Particulars: Macaca mulatta.
A short description of series [7]: Oral bioavailability in Sprague-Dawley rat at 2 mg/kg by LC-MS/MS method. The following applies: in vivo. The format is ADME, organism-based. In a few lines: (§2)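 In the rat pharmacokinetic study, AUC was normalized for dose (μM·h·kg/mg), plasma clearance was expressed in mL/min/kg, and oral bioavailability was calculated.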
Series [8] can be described thus: Plasma clearance in Sprague-Dawley rat at 2 mg/kg, po or 1 mg/kg, iv by LC-MS/MS method. The series is classed as ADME, organism-based. In a few lines: as §2
Series [9] in a line: Intrinsic clearance in rat liver microsomes at […] incubated for 10 mins before NADPH addition by LC/MS method. The format is ADME. Particulars: read-out: CLH. (Microsomes from liver hold many membrane-bound enzymes, among them those of drug oxidation.)
A further series relates to Rattus norvegicus. As to the kind of experiment: Dose normalized AUC in Sprague-Dawley rat at 2 mg/kg, po or 1 mg/kg, iv by LC-MS/MS method. The series is classed as ADME, organism-based. The following applies: in vivo. In a few lines: as §2
The species entered for series [10] is Homo sapiens. Put plainly: Selectivity index, ratio of IC50 for CYP2C9 (unknown origin) to IC50 for human CYP11B2.
Series [11] in a line: Plasma clearance in rhesus monkey at 1 mg/kg, po or 0.5 mg/kg, iv by LC-MS/MS method. The format is ADME, organism-based, Macaca mulatta.
Series [12] concerns the target T5, Cytochrome P450 11B1, mitochondrial (Homo sapiens, UniProt P15538).
T5 sequence (P15538 whole entry): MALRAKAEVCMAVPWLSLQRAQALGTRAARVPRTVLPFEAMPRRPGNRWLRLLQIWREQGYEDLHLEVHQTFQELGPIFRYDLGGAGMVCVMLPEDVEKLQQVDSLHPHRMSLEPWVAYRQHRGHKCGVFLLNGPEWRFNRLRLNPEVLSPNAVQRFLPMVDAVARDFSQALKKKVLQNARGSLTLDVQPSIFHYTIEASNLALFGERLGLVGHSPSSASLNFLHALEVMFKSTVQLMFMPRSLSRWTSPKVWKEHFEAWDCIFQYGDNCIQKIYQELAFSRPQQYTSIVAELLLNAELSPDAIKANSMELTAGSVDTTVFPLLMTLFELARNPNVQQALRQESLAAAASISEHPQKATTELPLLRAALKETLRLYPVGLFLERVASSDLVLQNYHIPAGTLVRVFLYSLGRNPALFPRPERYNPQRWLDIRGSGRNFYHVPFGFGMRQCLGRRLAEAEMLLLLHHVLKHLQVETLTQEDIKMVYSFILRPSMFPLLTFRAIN
Put plainly: Inhibition of human CYP11B1 expressed in V79 cells incubated for 1 hr before 11-deoxycortisol substrate addition by HTRF-based assay. The series is classed as cell-based. The essentials:
as §1

The target in series [13] is T6, Cytochrome P450 11B2, mitochondrial (Homo sapiens, UniProt P19099).
T6 sequence (P19099 whole entry): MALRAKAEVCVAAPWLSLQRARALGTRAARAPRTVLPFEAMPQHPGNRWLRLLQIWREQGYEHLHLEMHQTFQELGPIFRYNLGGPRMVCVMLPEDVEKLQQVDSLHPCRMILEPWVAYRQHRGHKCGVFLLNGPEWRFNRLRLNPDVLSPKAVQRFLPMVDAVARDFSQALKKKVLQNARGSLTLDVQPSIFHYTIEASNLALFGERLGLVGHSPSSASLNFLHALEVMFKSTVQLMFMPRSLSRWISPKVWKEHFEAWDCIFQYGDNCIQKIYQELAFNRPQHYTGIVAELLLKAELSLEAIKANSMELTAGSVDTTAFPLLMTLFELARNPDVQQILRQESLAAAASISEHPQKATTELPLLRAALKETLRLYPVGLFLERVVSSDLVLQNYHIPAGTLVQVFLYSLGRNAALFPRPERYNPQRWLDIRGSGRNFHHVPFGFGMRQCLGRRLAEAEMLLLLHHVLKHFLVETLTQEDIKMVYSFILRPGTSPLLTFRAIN
As to the kind of experiment: Inhibition of human CYP11B2 expressed in V79 cells incubated for 1 hr before 11-deoxycorticosterone substrate addition by HTRF-based assay. The format is cell-based. In a few lines:
as §1

Series [14] in a line: Intrinsic clearance in rhesus monkey liver microsomes at […] incubated for 10 mins before NADPH addition by LC/MS method. The series is classed as ADME, Macaca mulatta. The following applies: read-out: CLH.
Series [15] has as its system Rhesus monkey. As to the kind of experiment: Dose normalized AUC in rhesus monkey at 1 mg/kg, po or 0.5 mg/kg, iv by LC-MS/MS method. The series is classed as ADME, organism-based, Macaca mulatta. Particulars: in vivo.
The species named for series [16] is Homo sapiens. Put plainly: Selectivity index, ratio of IC50 for CYP3A4 (unknown origin) to IC50 for human CYP11B2.
The species named for series [17] is Homo sapiens. As to the kind of experiment: Selectivity index, ratio of IC50 for CYP2D6 (unknown origin) to IC50 for human CYP11B2.
Series [18] can be described thus: Oral bioavailability in rhesus monkey at 1 mg/kg by LC-MS/MS method. The format is ADME, organism-based, Macaca mulatta. Particulars: in vivo.

SMILES strings stand for the structures. Calls of active or inactive are those of the source. The rule behind the calls is not given here.

Sequence of Cytochrome P450 3A4 (P08684 whole entry): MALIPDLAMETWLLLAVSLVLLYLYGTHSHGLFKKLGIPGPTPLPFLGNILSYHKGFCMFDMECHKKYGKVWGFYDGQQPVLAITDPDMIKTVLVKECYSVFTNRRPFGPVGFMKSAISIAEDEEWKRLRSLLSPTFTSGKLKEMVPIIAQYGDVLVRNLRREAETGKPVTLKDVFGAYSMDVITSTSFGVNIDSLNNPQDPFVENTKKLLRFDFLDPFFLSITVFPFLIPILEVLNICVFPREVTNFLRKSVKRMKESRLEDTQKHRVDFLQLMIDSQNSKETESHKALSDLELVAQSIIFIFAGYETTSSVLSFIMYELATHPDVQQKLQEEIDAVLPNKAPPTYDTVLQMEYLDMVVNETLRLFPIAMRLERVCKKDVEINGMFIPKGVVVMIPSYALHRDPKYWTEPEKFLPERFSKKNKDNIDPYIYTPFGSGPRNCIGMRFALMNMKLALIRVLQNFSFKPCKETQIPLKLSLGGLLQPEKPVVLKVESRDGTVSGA
Sequence of Cytochrome P450 2D6 (P10635 whole entry): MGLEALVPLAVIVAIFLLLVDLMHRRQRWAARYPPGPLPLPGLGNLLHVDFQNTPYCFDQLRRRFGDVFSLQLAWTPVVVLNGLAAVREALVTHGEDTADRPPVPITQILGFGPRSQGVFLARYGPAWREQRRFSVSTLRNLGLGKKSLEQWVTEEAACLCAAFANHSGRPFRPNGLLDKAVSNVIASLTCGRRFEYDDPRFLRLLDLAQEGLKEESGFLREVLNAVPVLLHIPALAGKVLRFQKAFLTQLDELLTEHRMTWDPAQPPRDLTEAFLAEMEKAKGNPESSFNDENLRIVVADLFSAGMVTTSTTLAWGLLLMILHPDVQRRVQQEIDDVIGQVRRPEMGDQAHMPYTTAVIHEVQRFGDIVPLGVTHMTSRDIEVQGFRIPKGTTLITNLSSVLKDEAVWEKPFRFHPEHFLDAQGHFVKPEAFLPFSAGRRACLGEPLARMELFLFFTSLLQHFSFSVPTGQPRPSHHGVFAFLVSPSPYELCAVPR
Sequence of Cytochrome P450 2C9 (P11712 whole entry): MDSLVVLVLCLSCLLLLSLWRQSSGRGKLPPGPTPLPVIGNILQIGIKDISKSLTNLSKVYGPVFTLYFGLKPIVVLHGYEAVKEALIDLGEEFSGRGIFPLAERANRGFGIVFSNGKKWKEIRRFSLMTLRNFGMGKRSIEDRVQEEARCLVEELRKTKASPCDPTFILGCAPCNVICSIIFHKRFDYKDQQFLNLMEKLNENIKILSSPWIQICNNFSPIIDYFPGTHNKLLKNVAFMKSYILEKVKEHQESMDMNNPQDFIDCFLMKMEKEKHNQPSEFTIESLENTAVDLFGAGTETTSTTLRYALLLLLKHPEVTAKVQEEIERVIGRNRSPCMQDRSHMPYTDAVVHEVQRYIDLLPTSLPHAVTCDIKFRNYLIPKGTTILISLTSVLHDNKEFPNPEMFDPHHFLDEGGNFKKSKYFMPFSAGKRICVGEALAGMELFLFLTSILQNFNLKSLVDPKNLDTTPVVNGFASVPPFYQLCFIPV

In the case of `N#Cc1ccc(C2CCCc3cncn32)cc1` (stereo unspecified), the inhibition result with Rhesus monkey [1] is “Active”.

The term IC50 denotes the point on the concentration scale where inhibition reaches its midpoint. The term fraction unbound denotes the share of the substance not bound to proteins or other matrix. Usually bioavailability stands for the share of a dose that reaches the circulation, judged against a reference dose that is usually intravenous. Consider `CC(C)(O)c1cncc(-c2nc3cc(F)c(F)cc3n2C2CC2)c1`, for which the “inhibition (INH)” value (at Cytochrome P450 2C9; at Cytochrome P450 2D6; in series [6]) was “Not Active” each time. Moreover, the IC50 in [2] was more than 10 µM; at Aromatase it was 1.27 µM; against Cytochrome P450 3A4, more than 50 µM; against Steroid 21-hydroxylase, more than 10 µM. Besides, the Ratio IC50 in the series listed under Homo sapiens [3] is 500; in the series listed under Homo sapiens [5], 140. Besides, the fraction unbound at 4 h in series [4] is 0.14. The inhibition result in the series with V79 is “Active”. Moreover, the bioavailability in series [7] was found to be 94%. In addition, in series [8], the clearance turned out to be 7 mL/min/kg. For the same compound, the CLint scaled in [9] is less than 20 mL/min/kg. The AUC/dose in the series on Rattus norvegicus was determined as 6.55 µM·kg·h/mg.

With `Cc1c(F)cncc1-c1nc2cc(F)c(F)cc2n1C1CC1`, the Ratio IC50 in the series filed under Homo sapiens [10] is more than 1000; in the series filed under Homo sapiens [5] it was 553; in the series filed under Homo sapiens [16] it was more than 1000; in the series filed under Homo sapiens [17] it was more than 1000. Besides, the IC50 in series [2] was more than 10 µM; in series [12] it was 0.258 µM; in [13] it was 0.0005 µM; against Cytochrome P450 3A4, 8.24 µM; against Steroid 21-hydroxylase it was more than 10 µM. This compound also returned a clearance in series [11] of 19 mL/min/kg. The CLint scaled in series [14] was less than 20 mL/min/kg. For the same compound, the AUC/dose in the series with Rhesus monkey [15] was 2.49 µM·kg·h/mg. In [6], the “inhibition (INH)” value is on record as “Not Active”. In addition, the inhibition result in the series on V79 was “Active”. In [18], this compound showed a bioavailability of 88%.
